# According to PMC5589077 (ACS chemical neuroscience, 2015):
# Several values for one entry are separate records, joined by “and”; a condition that tells them apart may be missing. Equal values may be shown once.
# Assays:
# α6β2*- and α4β2*-nAChRs = details: via activation of α6β2*- and α4β2*-nAChRs; cited from earlier work
# nAChRs = details: cited from earlier work; for Ki: read-out: Ki for inhibition of [3H]epibatidine binding to nAChRs
# α4α6β2-nAChRs = details: cited from earlier work
# mouse [1] = details: cited from earlier work
# SERT = SERT (Homo sapiens, UniProt P31645); assay: off-target radioligand binding assay; details: 10 μM
# 5HT2C = 5HT2C (Homo sapiens, UniProt P28335); assay: off-target radioligand binding assay; details: 10 μM
# μ opioid receptor = μ opioid receptor (Homo sapiens, UniProt P35372); assay: off-target radioligand binding assay; details: 10 μM
# α6β2*-nAChR [2] = target: T1, α6β2*-nAChR (Mus musculus, UniProt Q9ERK7+Q9R0W9); format: cell-based; details: for max (% nic) dopamine release, sens α6β2: 10 μM (+) PHT or 100 μM (−) PHT compared to 10 μM nic response
# T1 sequence (Q9ERK7 26-501): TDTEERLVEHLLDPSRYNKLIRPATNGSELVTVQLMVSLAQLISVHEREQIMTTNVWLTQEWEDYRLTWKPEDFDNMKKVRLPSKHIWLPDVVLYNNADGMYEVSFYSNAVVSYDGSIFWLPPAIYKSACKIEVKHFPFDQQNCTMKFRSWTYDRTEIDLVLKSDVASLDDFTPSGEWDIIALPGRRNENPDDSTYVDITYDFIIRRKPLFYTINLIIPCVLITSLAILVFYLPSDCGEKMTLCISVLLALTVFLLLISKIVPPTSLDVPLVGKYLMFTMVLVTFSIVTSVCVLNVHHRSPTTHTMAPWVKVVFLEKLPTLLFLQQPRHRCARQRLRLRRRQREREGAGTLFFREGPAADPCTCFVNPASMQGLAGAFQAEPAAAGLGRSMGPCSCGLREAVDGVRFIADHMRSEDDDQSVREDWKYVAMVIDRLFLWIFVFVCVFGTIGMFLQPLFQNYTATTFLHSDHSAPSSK
# T1 sequence (Q9R0W9 26-494): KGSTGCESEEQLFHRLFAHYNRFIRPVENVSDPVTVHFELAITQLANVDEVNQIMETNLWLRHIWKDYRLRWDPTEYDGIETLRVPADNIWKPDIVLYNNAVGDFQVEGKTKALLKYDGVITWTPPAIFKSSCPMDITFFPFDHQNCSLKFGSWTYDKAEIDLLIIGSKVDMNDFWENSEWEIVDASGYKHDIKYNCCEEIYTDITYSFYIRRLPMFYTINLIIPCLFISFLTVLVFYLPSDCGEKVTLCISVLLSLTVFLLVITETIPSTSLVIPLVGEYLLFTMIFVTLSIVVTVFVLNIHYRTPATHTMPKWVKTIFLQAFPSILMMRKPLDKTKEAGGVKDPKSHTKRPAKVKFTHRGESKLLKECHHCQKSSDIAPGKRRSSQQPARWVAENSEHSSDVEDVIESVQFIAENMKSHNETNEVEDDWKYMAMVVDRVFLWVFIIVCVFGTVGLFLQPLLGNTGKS
# δ opioid receptor = δ opioid receptor (Homo sapiens, UniProt P41143); assay: off-target radioligand binding assay; details: 10 μM
# DAD4 = DAD4 (Homo sapiens, UniProt P21917); assay: off-target radioligand binding assay; details: 10 μM
# DAD4, sequence (P21917 whole entry): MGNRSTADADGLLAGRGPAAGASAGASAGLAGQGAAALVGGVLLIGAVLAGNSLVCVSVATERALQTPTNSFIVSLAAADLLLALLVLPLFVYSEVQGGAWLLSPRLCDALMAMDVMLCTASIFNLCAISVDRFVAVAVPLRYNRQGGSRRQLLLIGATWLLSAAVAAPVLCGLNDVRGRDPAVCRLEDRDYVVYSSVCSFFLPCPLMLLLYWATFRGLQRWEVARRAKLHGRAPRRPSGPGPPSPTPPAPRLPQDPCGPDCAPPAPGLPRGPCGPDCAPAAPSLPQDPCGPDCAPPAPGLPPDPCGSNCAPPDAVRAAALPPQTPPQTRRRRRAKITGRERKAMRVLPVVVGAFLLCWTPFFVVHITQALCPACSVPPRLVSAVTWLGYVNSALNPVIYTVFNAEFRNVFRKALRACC
# mouse [3] = details: cited from earlier work; remark: listed apart in the source
# rat α7-nAChR = rat α7-nAChR (Rattus norvegicus, UniProt Q05941); format: cell-based; details: for antagonism (% of EC50 ACh remaining) α7: 100 μM compound, ACh 300 μM; for IC50: read-out: antagonism, IC50 α7, vs EC50 ACh 300 μM
# rat α7-nAChR, sequence (Q05941 23-502): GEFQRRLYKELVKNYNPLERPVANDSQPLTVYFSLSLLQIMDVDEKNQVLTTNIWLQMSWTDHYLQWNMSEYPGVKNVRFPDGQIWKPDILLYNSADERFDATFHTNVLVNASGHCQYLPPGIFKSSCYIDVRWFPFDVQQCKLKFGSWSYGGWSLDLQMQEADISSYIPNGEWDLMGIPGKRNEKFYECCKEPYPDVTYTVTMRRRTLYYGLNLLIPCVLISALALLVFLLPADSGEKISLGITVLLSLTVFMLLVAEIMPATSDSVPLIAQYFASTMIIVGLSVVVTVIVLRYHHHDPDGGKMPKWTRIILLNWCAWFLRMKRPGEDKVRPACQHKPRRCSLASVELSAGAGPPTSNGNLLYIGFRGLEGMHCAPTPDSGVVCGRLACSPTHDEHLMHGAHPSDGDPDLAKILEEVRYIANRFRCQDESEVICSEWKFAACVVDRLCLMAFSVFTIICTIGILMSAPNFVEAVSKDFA
# DAD2 = DAD2 (Homo sapiens, UniProt P14416); assay: off-target radioligand binding assay; details: 10 μM
# α6β2*-nAChR in α5KO = α6β2*-nAChR in α5KO (Mus musculus, UniProt Q9ERK7+Q9R0W9); format: cell-based; details: for max (% nic) dopamine release, α6β2 in α5KO: 10 μM (+) PHT or 100 μM (−) PHT compared to 10 μM nic response; for EC50: read-out: EC50 dopamine release, α6β2 in α5KO, α5KO mice
# α6β2*-nAChR in α5KO, sequence (Q9R0W9 26-494): as the sequence (Q9R0W9 26-494) above
# α6β2*-nAChR in α5KO, sequence (Q9ERK7 26-501): as the sequence (Q9ERK7 26-501) above
# α4β2*-nAChR = format: cell-based, mouse; details: for max (% nic) dopamine release, res α4β2: 10 μM (+) PHT or 100 μM (−) PHT compared to 10 μM nic response
# α4β2*-nAChR, sequence (Q9ERK7 26-501): as above
# α4β2*-nAChR, sequence (O70174 31-629, further chain): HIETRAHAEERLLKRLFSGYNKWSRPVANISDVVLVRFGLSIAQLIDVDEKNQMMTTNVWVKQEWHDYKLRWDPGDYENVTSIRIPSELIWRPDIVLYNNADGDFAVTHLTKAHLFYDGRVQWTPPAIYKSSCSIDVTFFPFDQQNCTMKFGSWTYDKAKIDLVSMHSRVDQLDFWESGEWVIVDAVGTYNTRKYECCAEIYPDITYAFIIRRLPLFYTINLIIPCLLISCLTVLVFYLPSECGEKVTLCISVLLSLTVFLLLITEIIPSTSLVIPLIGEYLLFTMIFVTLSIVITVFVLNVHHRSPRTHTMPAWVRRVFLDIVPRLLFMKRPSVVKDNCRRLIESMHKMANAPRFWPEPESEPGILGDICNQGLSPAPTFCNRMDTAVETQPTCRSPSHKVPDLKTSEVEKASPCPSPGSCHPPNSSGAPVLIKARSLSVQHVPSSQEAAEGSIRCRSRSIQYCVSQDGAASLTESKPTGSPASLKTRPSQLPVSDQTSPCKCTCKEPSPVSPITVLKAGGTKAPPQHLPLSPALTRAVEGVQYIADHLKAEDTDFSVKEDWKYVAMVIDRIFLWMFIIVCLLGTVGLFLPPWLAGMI
# mouse [4] = details: cited from earlier work; remark: listed apart in the source
# mouse [5] = details: cited from earlier work; for activity in tail-flick test given intrathecally: intrathecally 10 μg/mouse
# DAD3 = DAD3 (Homo sapiens, UniProt P35462); assay: off-target radioligand binding assay; details: 10 μM
# rat α3β4-nAChR = rat α3β4-nAChR (Rattus norvegicus, UniProt P04757+P12392); format: cell-based; details: for antagonism (% of EC50 ACh remaining) α3β4: 100 μM compound, ACh 200 μM; for IC50: read-out: antagonism, IC50 α3β4, vs EC50 ACh 200 μM
# rat α3β4-nAChR, sequence (P12392 21-495): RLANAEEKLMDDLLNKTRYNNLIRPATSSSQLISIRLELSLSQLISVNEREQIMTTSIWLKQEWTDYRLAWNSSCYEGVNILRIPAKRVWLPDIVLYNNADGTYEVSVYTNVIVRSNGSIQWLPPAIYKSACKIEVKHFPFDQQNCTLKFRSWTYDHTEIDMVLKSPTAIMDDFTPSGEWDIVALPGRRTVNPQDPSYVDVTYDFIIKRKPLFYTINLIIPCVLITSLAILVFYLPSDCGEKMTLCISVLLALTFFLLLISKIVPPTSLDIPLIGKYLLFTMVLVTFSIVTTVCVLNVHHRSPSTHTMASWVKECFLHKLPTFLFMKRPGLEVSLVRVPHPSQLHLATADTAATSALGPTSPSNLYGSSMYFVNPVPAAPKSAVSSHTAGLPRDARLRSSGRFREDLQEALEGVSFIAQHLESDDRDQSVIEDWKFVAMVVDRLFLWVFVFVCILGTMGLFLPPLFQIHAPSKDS
# rat α3β4-nAChR, sequence (P04757 26-499): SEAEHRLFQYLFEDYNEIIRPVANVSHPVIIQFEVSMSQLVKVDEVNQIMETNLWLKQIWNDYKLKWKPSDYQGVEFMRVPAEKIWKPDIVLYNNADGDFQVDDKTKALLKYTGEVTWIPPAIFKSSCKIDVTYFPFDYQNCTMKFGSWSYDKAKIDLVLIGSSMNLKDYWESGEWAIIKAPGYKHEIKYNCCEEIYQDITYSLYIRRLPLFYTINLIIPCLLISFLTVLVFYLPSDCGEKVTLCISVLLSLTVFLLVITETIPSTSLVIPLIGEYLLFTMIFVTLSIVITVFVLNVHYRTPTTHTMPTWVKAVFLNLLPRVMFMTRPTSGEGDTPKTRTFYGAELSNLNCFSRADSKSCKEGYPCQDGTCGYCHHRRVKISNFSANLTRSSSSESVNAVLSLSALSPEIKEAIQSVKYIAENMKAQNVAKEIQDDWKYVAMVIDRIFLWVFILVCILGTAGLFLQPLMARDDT
# κ opioid receptor = κ opioid receptor (Homo sapiens, UniProt P41145); assay: off-target radioligand binding assay; details: 10 μM
# [6] = 62 receptor/enzyme screen; format: binding; details: 10 μM
# In short: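 Profiling in a 62-target radioligand and enzyme panel. Test compound was run at 100 nM and 10 000 nM, in duplicate. The work was done by a contractor to the NIDA Addiction Treatment Discovery Program.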
# DAD1 = DAD1 (Homo sapiens, UniProt P21728); assay: off-target radioligand binding assay; details: 10 μM
# α4β2*-nAChR in α5KO = α4β2*-nAChR in α5KO (Mus musculus, UniProt O70174+Q9ERK7); format: cell-based; details: for max (% nic) dopamine release, α4β2 in α5KO*: 10 μM (+) PHT or 100 μM (−) PHT compared to 10 μM nic response; for EC50: read-out: EC50 dopamine release, α4β2 in α5KO*, α5KO mice
# α4β2*-nAChR in α5KO, sequence (O70174 31-629): as the sequence (O70174 31-629, further chain) above
# α4β2*-nAChR in α5KO, sequence (Q9ERK7 26-501): as the sequence (Q9ERK7 26-501) above
# DAT = DAT (Homo sapiens, UniProt Q01959); assay: off-target radioligand binding assay; details: 10 μM
# NET = NET (Homo sapiens, UniProt P23975); assay: off-target radioligand binding assay; details: 10 μM
# In short: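 Inhibition of specific [125I]RTI-55 binding to the norepinephrine transporter, with test compound at 10 μM. The screen was run by a NIDA drug-discovery program contractor.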
# rat α4β2-nAChR = rat α4β2-nAChR (Rattus norvegicus, UniProt P09483+P12390); format: cell-based; details: for antagonism (% of EC50 ACh remaining) α4β2: 100 μM compound, ACh 70 μM; for IC50: read-out: antagonism, IC50 α4β2, vs EC50 ACh 70 μM
# rat α4β2-nAChR, sequence (P12390 25-500): as the sequence (Q9ERK7 26-501) above, with T350A, M371V, Q379R, A383T, L387P, M391V, I449V, S468P counted along it
# rat α4β2-nAChR, sequence (P09483 31-630): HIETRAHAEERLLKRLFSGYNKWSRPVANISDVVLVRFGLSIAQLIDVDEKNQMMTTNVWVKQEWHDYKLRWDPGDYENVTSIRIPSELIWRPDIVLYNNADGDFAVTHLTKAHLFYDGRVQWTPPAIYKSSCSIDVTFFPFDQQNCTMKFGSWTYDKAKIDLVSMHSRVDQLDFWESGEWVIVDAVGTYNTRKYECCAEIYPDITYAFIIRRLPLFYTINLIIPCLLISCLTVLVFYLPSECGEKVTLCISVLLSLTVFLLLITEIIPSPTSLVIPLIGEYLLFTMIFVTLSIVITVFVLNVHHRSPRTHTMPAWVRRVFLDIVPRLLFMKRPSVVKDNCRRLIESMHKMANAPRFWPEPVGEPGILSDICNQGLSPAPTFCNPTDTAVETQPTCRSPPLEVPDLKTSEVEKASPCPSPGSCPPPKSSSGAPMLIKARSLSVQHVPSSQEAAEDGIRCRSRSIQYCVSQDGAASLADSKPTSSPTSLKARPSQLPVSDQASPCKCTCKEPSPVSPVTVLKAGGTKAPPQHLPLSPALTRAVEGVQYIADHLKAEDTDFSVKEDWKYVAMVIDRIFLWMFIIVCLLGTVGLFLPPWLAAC
# ICR mice [7] = assay: conditioned place preference; format: in vivo, mouse
# In short: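 Test compound given s.c. 15 min before conditioning, in an unbiased three-chamber CPP. Male ICR mice, 8–10 weeks old, n = 8 per group. Baseline day 1: 5 min habituation, 15 min test. Then 3 days of twice-daily 20 min sessions, ≥5 h apart; test on day 5. Score: drug-paired-side time after minus before conditioning; mean ± SEM, p < 0.05 versus vehicle.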
# 5HT2A = 5HT2A (Homo sapiens, UniProt P28223); assay: off-target radioligand binding assay; details: 10 μM
# ICR mice [8] = assay: blockade of nicotine-induced CPP; format: in vivo, mouse; details: 15 min before nicotine 0.5 mg/kg s.c.
# In short: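 Male ICR mice, 8–10 weeks old, n = 8 per group, in an unbiased three-chamber CPP. Day 1: 5 min habituation, then a 15 min baseline, with the paired side randomised. Days 2–4: two 20 min sessions daily, ≥5 h apart, nicotine 0.5 mg/kg s.c. (saline, free base) versus saline. Test compound or vehicle s.c. 15 min before nicotine. Day 5 retest.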
# α4β2-nAChR = details: cited from earlier work
# α6β2*-nAChR [9] = target: T1, α6β2*-nAChR; details: read-out: binding Ki, α6β2; [125I]epibatidine; striatum and olfactory tubercle membranes from α4KO mice
# 5HT1A = 5HT1A (Homo sapiens, UniProt P08908); assay: off-target radioligand binding assay; details: 10 μM
# 5HT1A, sequence (P08908 whole entry, species assumed): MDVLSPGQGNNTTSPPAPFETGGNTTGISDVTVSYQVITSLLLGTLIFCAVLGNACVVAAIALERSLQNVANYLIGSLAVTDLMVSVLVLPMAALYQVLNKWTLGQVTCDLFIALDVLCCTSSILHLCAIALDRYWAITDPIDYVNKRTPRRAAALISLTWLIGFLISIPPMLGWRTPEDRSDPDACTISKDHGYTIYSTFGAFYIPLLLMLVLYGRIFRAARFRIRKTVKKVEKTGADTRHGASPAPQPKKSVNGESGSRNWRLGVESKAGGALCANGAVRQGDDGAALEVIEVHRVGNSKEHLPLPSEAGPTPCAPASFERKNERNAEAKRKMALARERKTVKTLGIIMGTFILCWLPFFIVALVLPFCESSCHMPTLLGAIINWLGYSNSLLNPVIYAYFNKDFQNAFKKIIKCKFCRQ
# [10] = percentage of the Emax for acetylcholine
compound,measurement,setting,value
"Cc1ncccc1OC[C@@H]1CCCN1 [ABT-089, 2-Methyl-3-[(2S)-pyrrolidin-2-yl]methoxypyridine]",effect on in vitro striatal DA release,α6β2*- and α4β2*-nAChRs,increases in vitro striatal DA release
"Pyrido[3,4]homotropane [PHT]",Ki,nAChRs,0.0062 µM
"CN1CCC[C@H]1c1cccnc1 [Nicotine, nicotine]",partial agonist activity at α4α6β2-nAChRs,α4α6β2-nAChRs,70%
"Pyrido[3,4]homotropane [(+)-PHT]",activity in locomotor-activity test,mouse [1],weak activity
same,affinity relative to (−)-PHT for inhibition of [3H]epibatidine binding,nAChRs,266 times
same,Ki,nAChRs,0.00129 µM
same,"activity in radioligand binding assay, SERT",SERT,inactive
same,"activity in radioligand binding assay, 5HT2C",5HT2C,inactive
same,"activity in radioligand binding assay, μ opioid receptor",μ opioid receptor,inactive
same,"max (% nic) dopamine release, sens α6β2",α6β2*-nAChR [2],94%
same,potency relative to (−)-PHT at the α6β2*-nAChR (DA release EC50),α6β2*-nAChR [2]; wild type mice,30 fold
same,"activity in radioligand binding assay, δ opioid receptor",δ opioid receptor,inactive
same,"activity in radioligand binding assay, DAD4",DAD4,inactive
same,antinociceptive (agonist) activity in hot-plate test,mouse [3],no antinociceptive activity
same,antagonism (% of EC50 ACh remaining) α7,rat α7-nAChR,87± 1%
same,IC50,rat α7-nAChR,720 ± 290 µM
same,"activity in radioligand binding assay, DAD2",DAD2,inactive
same,"max (% nic) dopamine release, α6β2 in α5KO",α6β2*-nAChR in α5KO,125%
same,EC50,α6β2*-nAChR in α5KO,0.2 µM
same,"max (% nic) dopamine release, res α4β2",α4β2*-nAChR,33%
same,potency relative to (−)-PHT at the α4β2*-nAChR (DA release EC50),α4β2*-nAChR; wild type mice,10 fold
same,activity in hypothermia test,mouse [4],weak activity
same,activity in tail-flick test given intrathecally,mouse [5],no antinociceptive activity
same,antinociceptive (agonist) activity in tail-flick test,mouse [5]; mouse,no antinociceptive activity
same,"activity in radioligand binding assay, DAD3",DAD3,inactive
same,antagonism (% of EC50 ACh remaining) α3β4,rat α3β4-nAChR,93 ± 3%
same,agonist activity α3β4 Emax (% ACh),rat α3β4-nAChR; [10],8.4 % ACh and 8.4 ± 0.5 % ACh
same,EC50,"rat α3β4-nAChR; read-out: agonist activity α3β4 EC50, concentration–response curve",50 ± 6 µM
same,IC50,rat α3β4-nAChR,242 ± 13 µM
same,"activity in radioligand binding assay, κ opioid receptor",κ opioid receptor,inactive
same,activity at off site targets in 62 receptor/enzyme screen (NovaScreen),[6],inactive
same,"activity in radioligand binding assay, DAD1",DAD1,inactive
same,"max (% nic) dopamine release, α4β2 in α5KO*",α4β2*-nAChR in α5KO,13%
same,EC50,α4β2*-nAChR in α5KO,2 µM
same,"activity in radioligand binding assay, DAT",DAT,inactive
same,inhibition of specific [125I]RTI-55 binding to the NET,NET,61%
same,agonist potency at α4β2-nAChR compared to α3β4-nAChR (EC50 comparison),rat α4β2-nAChR,12 fold
same,antagonist selectivity for α4β2- relative to α3β4-nAChR (IC50 comparison),rat α4β2-nAChR,15 fold
same,antagonist selectivity for α4β2- relative to α7-nAChR (IC50 comparison),rat α4β2-nAChR,45 fold
same,antagonism (% of EC50 ACh remaining) α4β2,rat α4β2-nAChR,17 ± 3%
same,agonist activity α4β2 Emax (% ACh),rat α4β2-nAChR; [10],4.6 % ACh and 4.6 ± 0.4 % ACh
same,EC50,"rat α4β2-nAChR; read-out: agonist activity α4β2 EC50, concentration–response curve",4 ± 1 µM
same,IC50,rat α4β2-nAChR,16 ± 3 µM
same,CPP scores,"ICR mice [7]; 3 mg/kg s.c., 15 min before conditioning",significantly increased
same,"activity in radioligand binding assay, 5HT2A",5HT2A,inactive
same,preference scores in comparison to nicotine alone,ICR mice [8]; pretreatment 1 mg/kg,significantly reduced
same,EC50,α4β2-nAChR; read-out: EC50 at α4β2-nAChR,5.5 µM
same,intrinsic activity at α4β2-nAChR,α4β2-nAChR; versus full agonist acetylcholine (1 mM),17%
same,Ki,α6β2*-nAChR [9],0.028 µM
same,"activity in radioligand binding assay, 5HT1A",5HT1A,inactive
"Pyrido[3,4]homotropane [(−)-PHT]",activity in locomotor-activity test,mouse [1],inactive
same,Ki,nAChRs,0.346 µM
same,"activity in radioligand binding assay, SERT",SERT,inactive
same,"activity in radioligand binding assay, 5HT2C",5HT2C,inactive
same,"activity in radioligand binding assay, μ opioid receptor",μ opioid receptor,inactive
same,"max (% nic) dopamine release, sens α6β2",α6β2*-nAChR [2],109%
same,"activity in radioligand binding assay, δ opioid receptor",δ opioid receptor,inactive
same,"activity in radioligand binding assay, DAD4",DAD4,inactive
same,"AD50, antagonism of antinociceptive effects of nicotine in the hot-plate test",mouse [3],0.8 µg/kg
same,antinociceptive (agonist) activity in hot-plate test,mouse [3],inactive
same,antagonism (% of EC50 ACh remaining) α7,rat α7-nAChR,84± 10%
same,IC50,rat α7-nAChR,353 ± 34 µM
same,"activity in radioligand binding assay, DAD2",DAD2,inactive
same,"max (% nic) dopamine release, α6β2 in α5KO",α6β2*-nAChR in α5KO,96%
same,EC50,α6β2*-nAChR in α5KO,2 µM
same,"max (% nic) dopamine release, res α4β2",α4β2*-nAChR,17%
same,activity in hypothermia test,mouse [4],inactive
same,activity in tail-flick test given intrathecally,mouse [5],inactive
same,"AD50, antagonism of nicotine-induced antinociception in the tail-flick test",mouse [5]; mouse,0.07 µg/kg
same,antinociceptive (agonist) activity in tail-flick test,mouse [5]; mouse,inactive
same,"activity in radioligand binding assay, DAD3",DAD3,inactive
same,antagonist selectivity for α3β4- relative to α4β2-nAChR,rat α3β4-nAChR,3 fold
same,antagonist selectivity for α3β4- relative to α7-nAChR,rat α3β4-nAChR,11 fold
same,antagonism (% of EC50 ACh remaining) α3β4,rat α3β4-nAChR,32 ± 3%
same,IC50,rat α3β4-nAChR,33 ± 6 µM
same,"activity in radioligand binding assay, κ opioid receptor",κ opioid receptor,inactive
same,activity at off site targets in 62 receptor/enzyme screen (NovaScreen),[6],inactive
same,"activity in radioligand binding assay, DAD1",DAD1,inactive
same,"max (% nic) dopamine release, α4β2 in α5KO*",α4β2*-nAChR in α5KO,10%
same,EC50,α4β2*-nAChR in α5KO,0.7 µM
same,"activity in radioligand binding assay, DAT",DAT,inactive
same,"activity in radioligand binding assay, NET",NET,inactive
same,antagonism (% of EC50 ACh remaining) α4β2,rat α4β2-nAChR,41 ± 4%
same,IC50,rat α4β2-nAChR,99 ± 13 µM
same,induction of significant preference in the CPP test,"ICR mice [7]; all doses tested, s.c.",ineffective
same,"activity in radioligand binding assay, 5HT2A",5HT2A,inactive
same,blockade of nicotine-induced CPP,ICR mice [8]; pretreatment 0.05 mg/kg,completely preventing nicotine preference
same,activation of currents at α4β2-nAChR,α4β2-nAChR,did not activate currents
same,Ki,α6β2*-nAChR [9],0.629 µM
same,"activity in radioligand binding assay, 5HT1A",5HT1A,inactive
